{"data": "Experimental data of several laboratories", "target": "Ephrin type-B receptor 3 (EPHB3, Homo sapiens, UniProt P54753)", "note": "Each line is one published result; the experiments were not run side by side."}
{"Compound": "CN1CCN(c2cnc3c(C4CCN(C(=O)c5ccc(OC(F)(F)F)cc5N)CC4)ncnc3c2)CC1", "observed": "cell-free assay", "method": "competition with immobilised ligand", "tested at": "1 µM", "measurement": "remaining binding", "result": "100%"}
{"Compound": "FC(F)c1nc2ccccc2n1-c1nc(N2CCOCC2)nc(N2CCOCC2)n1", "observed": "enzyme activity", "action": "inhibitor", "tested at": "10 µM", "measurement": "remaining activity", "result": "113%"}
{"Compound": "COc1ccnn2ncc(-c3ccnc(N(C)C)n3)c12", "observed": "binding", "tested at": "1 µM", "measurement": "remaining binding", "result": "100%"}
{"Compound": "CCN(CC)c1ccc(C2=NNC(=O)CC2C)cc1[N+](=O)[O-] (stereo not drawn)", "observed": "enzyme activity", "action": "inhibitor", "tested at": "10 µM", "measurement": "remaining activity", "result": "102%"}
{"Compound": "Cc1cc(NC(=O)c2cccc3cc(-c4cccc5[nH]nc(N)c45)ccc23)ccc1F", "observed": "enzyme activity", "action": "inhibitor", "tested at": "0.1 µM", "measurement": "activity vs control", "result": "88%"}
{"Compound": "CN(c1ncccc1CNc1nc(Nc2ccc3c(c2)CC(=O)N3)ncc1C(F)(F)F)S(C)(=O)=O", "observed": "enzyme activity", "action": "inhibitor", "tested at": "1 µM", "measurement": "inhibition", "result": "41%"}
{"Compound": "Cc1sc(C(=O)NC2COC2)cc1-n1cc(NC(=O)Nc2c(F)cccc2Cl)cn1", "observed": "enzyme activity", "action": "inhibitor", "tested at": "10 µM", "measurement": "remaining activity", "result": "97.2%"}
{"Compound": "CN(C(=O)c1ccccc1)c1cc(N(C)c2ccc3c(c2)CCc2ccc(C(=O)NCCN4CCOCC4)cc2C3=O)ccc1F", "observed": "cell-free assay", "method": "competition with immobilised ligand", "tested at": "1 µM", "measurement": "remaining binding", "result": "94%"}
{"Compound": "Cc1cnc(NC2CCOCC2)nc1-n1cnc(C(=O)NC(CN)c2cc(F)cc(Cl)c2)c1 (stereo not drawn)", "observed": "enzyme activity", "action": "inhibitor", "method": "radiometric", "tested at": "1 µM", "measurement": "remaining activity", "result": "115%"}
{"Compound": "COc1cc(Nc2cnc(C#N)c(O[C@H](C)CN(C)C)n2)ncc1-c1cnn(C)c1", "observed": "enzyme activity", "action": "inhibitor", "method": "radiometric", "tested at": "10 µM", "measurement": "remaining activity", "result": "23%"}
{"Compound": "Nc1ncnc2occ(-c3ccc(NC(=O)Nc4cc(C(F)(F)F)ccc4F)cc3)c12", "observed": "cell-free assay", "tested at": "20 µM", "measurement": "remaining signal", "result": "0%"}
{"Compound": "Cn1nc(C(F)(F)F)cc1-c1cnc(N2CCc3cc(S(=O)(=O)Nc4c(F)cc(Cl)cc4F)cc(N4CCCC4=O)c32)nc1", "observed": "cell-free assay", "method": "competition with immobilised ligand", "tested at": "1 µM", "measurement": "remaining binding", "result": "95%"}
{"Compound": "CNC(=O)c1cc(Oc2ccc(NC(=O)Nc3ccc(Cl)c(C(F)(F)F)c3)cc2)ccn1", "observed": "enzyme activity", "action": "inhibitor", "tested at": "10 µM", "measurement": "inhibition", "result": "38%"}
{"Compound": "O=C1NC(=O)c2cc(Nc3ccc(F)cc3)c(Nc3ccc(F)cc3)cc21", "observed": "cell-free assay", "tested at": "0.5 µM", "measurement": "remaining signal", "result": "94.7%"}
{"Compound": "CS(=O)(=O)N1CCCC(NC(=O)[C@H](CCC2CCCCC2)NC(=O)c2ccc(CNc3ncnc4c3nnn4-c3ccccc3)cc2)C1 (stereo partly drawn)", "observed": "cell-free assay", "method": "competition with immobilised ligand", "tested at": "0.1 µM", "measurement": "remaining binding", "result": "91%"}
{"Compound": "CC(C)(C)c1nc2c(s1)c1nc(N)ncc1c1ccc(NS(=O)(=O)c3c(F)cccc3F)c(F)c12", "observed": "enzyme activity", "action": "inhibitor", "method": "radiometric", "tested at": "1 µM", "measurement": "remaining activity", "result": "93%"}
{"Compound": "Cc1ccc(Nc2nccc(N(C)c3ccc4c(C)n(C)nc4c3)n2)cc1S(N)(=O)=O", "observed": "cell-free assay", "tested at": "0.5 µM", "measurement": "remaining signal", "result": "71.7%"}
{"Compound": "CCCOc1ccc([C@H]2[C@H](C(=O)O)[C@@H](c3ccc4c(c3)OCO4)CN2CC(=O)Nc2c(CC)cccc2CC)cc1", "observed": "cell-free assay", "method": "competition with immobilised ligand", "tested at": "1 µM", "measurement": "remaining binding", "result": "97%"}
{"Compound": "COc1cc2ncnc(Nc3ccc(Oc4ccccc4)c(C)c3C)c2cc1OC", "observed": "enzyme activity", "action": "inhibitor", "tested at": "1 µM", "measurement": "inhibition", "result": "2%"}
{"Compound": "COc1cccc(CNC(=O)c2nc3scc(COCc4ccc(C(=O)O)cc4)c3c(=O)[nH]2)c1", "observed": "cell-free assay", "method": "competition with immobilised ligand", "tested at": "1 µM", "measurement": "remaining binding", "result": "85.4%"}
{"Compound": "Nc1nc(Nc2ccccc2)sc1C(=O)c1c(F)cccc1F", "observed": "enzyme activity", "action": "inhibitor", "tested at": "10 µM", "measurement": "remaining activity", "result": "59%"}
